Legend:
[1] = melting temperature; fluorescence melt of hairpins on a sequencing array, two-state fit, raised by 9.35 °C to match UV melts; conditions: sodium 0.088 M
Method in brief: (§1)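 To match UV melts, fitted temperatures were raised by 9.35 °C. These fits were bootstrapped two-state models that gave melting temperature and folding enthalpy, combined by inverse variance over four replicates. The input was normalised Cy3 fluorescence of library hairpins with annealed Cy3 and quencher oligos on a sequenced MiSeq flow cell, imaged in 50 mM Na-HEPES pH 8.0, 25 mM NaCl in 2.5 °C steps up to 60 °C.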

[2] = folding enthalpy; higher = less favourable; fluorescence melt of hairpins on a sequencing array, two-state fit; conditions: sodium 0.088 M
Method in brief: as §1

Sequence	Tm [1] [°C]	folding enthalpy [2] [kcal/mol]
GATCTACTCTAGATC ((((((...))))))	40.6	-31
GCCGATGCGAAAGCAGGC (((..(((....))))))	58.5	-20.1
GAGTTCGCGAAAGCGCTC (((..(((....))))))	25.9	-6.78
GCTGTGCGAAAGCTCAGC ((((.((....)).))))	68	-36.8
CGAAGGAAACTTCG (((((....)))))	48.6	-21.5
GGATGCGGAAACGTATCC ((((.((....)).))))	52.6	-46.7
GGATTTCCGAAAGGATCC (((..(((....))))))	34.2	-17.6
GATCTGACTTCAGATC ((((((....))))))	49.2	-34.2
GCAACACGAAAGTGATGC (((.(((....))).)))	59	-38.9
GTGCTCCGAAAGGACAC (((.(((....))))))	51.9	-27.4
GAGATAGGAAACTGTCTC ((((.((....)).))))	41.3	-29.5
GATCGGCATTCCGATC ((((((....))))))	57	-37.6
GTACTCCCGAAAGGGTAC (((..(((....))))))	33.5	-12.9
GCGACGCGAAAGCATCGC ((((.((....)).))))	66.9	-43.2
GTACGACGAAAGTCTTAC (((.(((....))).)))	40.3	-26.1
GCGATCTTTCGC ((((....))))	51.4	-27.5
GCCGTGCGAAAGCAGCGC ((..(((....)))..))	55.9	-13.9
AAGGGGAAACCCTT (((((....)))))	46	-13.8
GAGAAGCGAAAGCTCCTC (((.(((....))).)))	45.1	-21.7
GAGGCTGGAAACAGTCTC (((.(((....))).)))	52.6	-35.8
GCGCGCGAAAGCGGACGC ((((((....)))..)))	64.9	-16.5
GCGTCCACGAAAGTGCGC (((..(((....))))))	48.6	-23.3
CGCACTCGGAAACGAGCG (((..(((....))))))	39.9	-14.1

Sequence	Tm [1] [°C]	folding enthalpy [2] [kcal/mol]
GGAGGCGGAAACGCCTTC (.(((((....))))).)	57.5	-14.9
GGGATAGGAAACTGTTCC ((.(.((....)).).))	28.6	-16.5
GTCTGCGAAAGCAGTGAC ((((((....)))..)))	40.5	-9.57
GATCGGTTTCCGATC ((((((...))))))	59	-34.7
GCATGGCGAAAGCTAAGC ((.(.((....)).).))	38.4	-12.6
GATCGGTTCGCCGATC ((((((....))))))	61.4	-45
GATCATGTGTATGATC ((((((....))))))	48.4	-41.9
GCCCAGCGAAAGCGGCGC ((.(.((....)).).))	64.5	-17
GATCTGTAAGCAGATC ((((((....))))))	51.4	-49.9
GCGAAGCGAAAGCTGCGC (((.(((....))).)))	67.7	-23.6
GGTCATCGAAAGATCACC (((.(((....))).)))	35.7	-30.2
GAGTTCGGAAACGAGTTC ((..(((....)))..))	30.7	-9.81
GCTCTCGAAAGAGTTAGC ((((((....)))..)))	35.3	-21.8
GAAGCCGGAAACGGCTCC (.(((((....))))).)	46.8	-9.15
GCGTGCGGAAACGTACGC ((((.((....)).))))	66.3	-31.7
GCGACCTTTCGC ((((....))))	47	-21.4
GCCGGATCGAAAGATGGC (((..(((....))))))	46	-17.6
GATCGCTCGTGCGATC ((((((....))))))	67.2	-41.6
GATCGTTCCCACGATC ((((((....))))))	53.8	-43.2
GCGACGGTTCGC ((((....))))	49.1	-20.1
AACGTGAAAACGTT (((((....)))))	48	-19.2
GGGATCGAAAGATCGCCC ((((((....)))..)))	47.2	-15.3
GGGTTGGGAAACCGACTC (.((.((....)).)).)	41.2	-16.3
